Laboratory results published in ChEMBL document CHEMBL2040740, “Synthesis and antitumor activity of formononetin nitrogen mustard derivatives” (Eur J Med Chem, 2012).
Activity calls are given as the source filed them. The calls are words filed in the database; no cut-off is given here.

Assays:
HeLa [1] = test: Cytotoxicity against human HeLa cells after 72 hrs by MTT assay; assay type: functional, cell-based
In short: (§1)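 Cells grown at 37 °C in 5% CO₂/95% air, in RPMI-1640 or DMEM with 10% neonatal bovine serum or 10% FBS. Exposed to a concentration series for 72 h, then MTT added for a further 4 h at 37 °C. Formazan dissolved in DMSO and absorbance read at 570 and 630 nm. Triplicate wells in three independent experiments; IC50 calculated by dose-effect analysis.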

DU-145 = test: Cytotoxicity against human DU145 cells after 72 hrs by MTT assay; assay type: functional, cell-based; settings: DU-145, 72 h; in short: as §1
SH-SY5Y = test: Cytotoxicity against human SH-SY5Y cells after 72 hrs by MTT assay; assay type: functional, cell-based; in short: as §1
SGC-7901 = test: Cytotoxicity against human SGC7901 cells after 72 hrs by MTT assay; assay type: functional, cell-based; settings: SGC-7901, 72 h; in short: as §1
HCT-116 [2] = test: Cytotoxicity against human HCT116 cells after 72 hrs by MTT assay; assay type: functional, cell-based; settings: HCT-116, 72 h; in short: as §1
HCT-116 [3] = test: Induction of apoptosis in human HCT116 cells assessed as late apoptotic to necrotic cells at 2 uM after 48 hrs by annexinV-FITC/PI staining-based flow cytometry (reference value: 0.43%); assay type: functional
In short: (§2)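 After 48 h treatment, cells washed twice in cold PBS and resuspended in binding buffer at 1 × 10⁵ cells/mL. Stained with Annexin V-FITC and propidium iodide in the dark for 15 min at room temperature, then analysed by flow cytometry. Lower-right quadrant scored as early-mid apoptotic, upper-right as late apoptotic/necrotic. Experiments performed three times.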

HCT-116 [4] = test: Cell cycle arrest in human HCT116 cells assessed as accumulation in G2/M phase after 48 hrs by flow cytometry; assay type: functional, cell-based
In short: (§3)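 Cells exposed to test agent for 48 h, then harvested, washed twice in PBS and fixed in 75% ice-cold ethanol at least overnight. DNA content of 10,000 events analysed by flow cytometry, giving percentage of cells in each cycle phase versus vehicle control.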

HCT-116 [5] = test: Induction of apoptosis in human HCT116 cells assessed as late apoptotic to necrotic cells at 8 uM after 48 hrs by annexinV-FITC/PI staining-based flow cytometry (reference value: 0.43%); assay type: functional; in short: as §2
HCT-116 [6] = test: Cell cycle arrest in human HCT116 cells assessed as accumulation in G2/M phase at 8 uM after 48 hrs by flow cytometry relative to control; assay type: functional; in short: as §3
HCT-116 [7] = test: Induction of apoptosis in human HCT116 cells assessed as early to mid apoptotic cells at 8 uM after 48 hrs by annexinV-FITC/PI staining-based flow cytometry (reference value: 1.62%); assay type: functional; in short: as §2
HCT-116 [8] = test: Induction of apoptosis in human HCT116 cells assessed as early to mid apoptotic cells at 2 uM after 48 hrs by annexinV-FITC/PI staining-based flow cytometry (reference value: 1.62%); assay type: functional; in short: as §2
HCT-116 [9] = test: Cell cycle arrest in human HCT116 cells assessed as decrease in S phase cells at 2 to 8 uM after 48 hrs by flow cytometry; assay type: functional, cell-based; in short: as §3
HeLa [10] = test: Cell cycle arrest in human HeLa cells assessed as accumulation in G2/M phase at 15 uM after 48 hrs by flow cytometry relative to control; assay type: functional; in short: as §3
HeLa [11] = test: Induction of apoptosis in human HeLa cells assessed as early to mid apoptotic cells at 5 uM after 48 hrs by annexinV-FITC/PI staining-based flow cytometry (reference value: 2.93%); assay type: functional; in short: as §2
HeLa [12] = test: Cell cycle arrest in human HeLa cells assessed as decrease in S phase cells at 3.75 to 15 uM after 48 hrs by flow cytometry; assay type: functional, cell-based; in short: as §3
HeLa [13] = test: Cell cycle arrest in human HeLa cells assessed as accumulation in G2/M phase after 48 hrs by flow cytometry; assay type: functional, cell-based; in short: as §3
HeLa [14] = test: Induction of apoptosis in human HeLa cells assessed as early to mid apoptotic cells at 10 uM after 48 hrs by annexinV-FITC/PI staining-based flow cytometry (reference value: 2.93%); assay type: functional; in short: as §2
HeLa [15] = test: Induction of apoptosis in human HeLa cells assessed as late apoptotic to necrotic at 5 uM after 48 hrs by annexinV-FITC/PI staining-based flow cytometry (reference value: 1.98%); assay type: functional; in short: as §2

Row | Structure (SMILES) | IC50 (HeLa [1]) | IC50 (DU-145) | IC50 (SH-SY5Y) | IC50 (SGC-7901) | IC50 (HCT-116 [2]) | also measured
1 | COc1ccc(-c2coc3cc(O)ccc3c2=O)cc1N(CCCl)CCCl | 56.3 µM | 22.6 µM | 2.7 µM | 8.2 µM | 4.1 µM | –
2 | CCCCOc1ccc2c(=O)c(-c3ccc(OC)c(N(CCCl)CCCl)c3)coc2c1 | 11.8 µM | 8.28 µM | 16.3 µM | 11.8 µM | 17.1 µM | –
3 | COc1ccc(-c2coc3cc(OC4CCCCCC4)ccc3c2=O)cc1N(CCCl)CCCl | 8.85 µM | 10.1 µM | 2.08 µM | 14.3 µM | 5.72 µM | –
4 | CCCOc1ccc2c(=O)c(-c3ccc(OC)c(N(CCCl)CCCl)c3)coc2c1 | 12.8 µM | 28.8 µM | 7.89 µM | > 100 µM | 15.2 µM | –
5 | COc1ccc(-c2coc3cc(OC(C)C)ccc3c2=O)cc1N(CCCl)CCCl | 12.5 µM | 19.5 µM | 2.17 µM | 9.21 µM | 3.8 µM | Activity (HCT-116 [3]): 0.38%; Activity (HCT-116 [4]): Dose-dependent effect; Activity (HCT-116 [5]): 43.72%; Activity (HCT-116 [6]): 24.84%; Activity (HCT-116 [7]): 38.1%; Activity (HCT-116 [8]): 9.95%; Activity (HCT-116 [9]): Active
6 | COc1ccc(-c2coc3cc(OC4CCCC4)ccc3c2=O)cc1N(CCCl)CCCl | 19.3 µM | 11.1 µM | 5.13 µM | 15.2 µM | 8.75 µM | –
7 | CCOc1ccc2c(=O)c(-c3ccc(OC)c(N(CCCl)CCCl)c3)coc2c1 | 10.7 µM | 23.9 µM | 11.9 µM | 13 µM | 8.47 µM | –
8 | COc1ccc(-c2coc3cc(OCCC(C)C)ccc3c2=O)cc1N(CCCl)CCCl | 9.81 µM | 6.6 µM | 10.4 µM | 9.47 µM | 7.67 µM | –
9 | COc1ccc(-c2coc3cc(OCCc4ccccc4)ccc3c2=O)cc1N(CCCl)CCCl | 17.8 µM | 7.57 µM | 3.84 µM | 11 µM | 8.05 µM | –
10 | CCC(C)Oc1ccc2c(=O)c(-c3ccc(OC)c(N(CCCl)CCCl)c3)coc2c1 (stereo not drawn) | 18.9 µM | 28.8 µM | 3.58 µM | 47.5 µM | 20.2 µM | –
11 | COc1ccc(-c2coc3cc(O)ccc3c2=O)cc1 [FORMONONETIN] | 8.51 µM | > 100 µM | > 100 µM | 2.17 µM | 61 µM | –
12 | COc1ccc(-c2coc3cc(OCc4ccc(C)cc4)ccc3c2=O)cc1N(CCCl)CCCl | 12.6 µM | 18.8 µM | 49.9 µM | 7.73 µM | 9.41 µM | –
13 | C=CCOc1ccc2c(=O)c(-c3ccc(OC)c(N(CCCl)CCCl)c3)coc2c1 | 9.22 µM | 15.4 µM | 4.51 µM | 10.2 µM | 7.54 µM | –
14 | C=C(C)COc1ccc2c(=O)c(-c3ccc(OC)c(N(CCCl)CCCl)c3)coc2c1 | 18.3 µM | 15.6 µM | 10.8 µM | 15.4 µM | 14.6 µM | –
15 | N[C@@H](Cc1ccc(N(CCCl)CCCl)cc1)C(=O)O [MELPHALAN] | 24 µM | 96.3 µM | 5.5 µM | 51 µM | 20.9 µM | –
16 | COc1ccc(-c2coc3cc(OCc4ccccc4)ccc3c2=O)cc1N(CCCl)CCCl | 16.4 µM | 26.5 µM | 11.4 µM | 18.8 µM | 4.97 µM | –
17 | COc1ccc(-c2coc3cc(OCC=C(C)C)ccc3c2=O)cc1N(CCCl)CCCl | 18 µM | 12.2 µM | 5.25 µM | 19.8 µM | 13.8 µM | –
18 | COc1ccc(-c2coc3cc(OC4CCCCC4)ccc3c2=O)cc1N(CCCl)CCCl | 8.29 µM | 11.2 µM | 4.44 µM | 15.8 µM | 6.54 µM | Activity (HeLa [10]): 21.33%; Activity (HeLa [11]): 3.06%; Activity (HeLa [12]): Active; Activity (HeLa [13]): Dose-dependent effect; Activity (HeLa [14]): 8.83%; Activity (HeLa [15]): 3.27%
